Assay results from ChEMBL document CHEMBL1629579, “Correlating echinocandin MIC and kinetic inhibition of fks1 mutant glucan synthases for Candida albicans: implications for interpretive breakpoints” (Antimicrob Agents Chemother, 2009).
In brackets after ≈: the same amount, converted by molar mass. Numbered stars: 1 amine (or outer) side, 2 acyl side, 3 side chain; on linkers, the order of the positions; unused ones are H or OH. Bridge positions count the residues as written; N and C are the ends. Square brackets hold non-standard residues; d marks the D form. Peptide text beside a SMILES is read from it. * marks the point of attachment. hTyr(3S-OH,4S-OH,3'-OSO3H) = N[C@H](C(=O)O)[C@H](O)[C@@H](O)c1ccc(O)c(OS(=O)(=O)O)c1; Orn(4R-OH,5R-OH) = O=C([C@H](C[C@@H](O)[C@@H](O)N[*:3])N[*:1])[*:2]; Pro(3S-OH,4S-Me) = C[C@H]1CN[C@H](C(=O)O)[C@H]1O; X1 = CCCCCOc1ccc(-c2cc(-c3ccc(C(=O)*)cc3)no2)cc1; Gln(3R-OH) = NC(=O)C[C@@H](O)[C@H](N)C(=O)O; Hyp = O=C(O)[C@@H]1C[C@@H](O)CN1

What was measured:
[1] = tested on: Candida albicans; assay: Activity at Candida albicans 3107 1,3-beta-D-glucan synthase subunit FKS1p
Procedure, shortened: (§1)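 Glucan synthase from cells grown at 37°C with vigorous shaking to early stationary phase in YPD. Membrane enzyme enriched by product entrapment. Serial echinocandin dilutions; ANF controls held 1% DMSO. Reaction started by adding enzyme, run 60 min at 25°C in a filtration polymerization assay, stopped on ice. IC50 from a variable-slope sigmoidal fit; means of three repetitions on separate days.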

[2] = tested on: Candida albicans; assay: Antimicrobial activity against Candida albicans 36082 by M27-A3 method in presence of 50% human serum; assay type: functional
Procedure, shortened: (§2)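 Broth microdilution per CLSI M27-A3 in RPMI 1640, done in triplicate on three separate days. Each strain was tested with and without 50% human serum. C. krusei ATCC 6258 and C. parapsilosis ATCC 22019 served as QC strains. Arithmetic means are reported, and geometric means were used for comparison.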

[3] = Inhibition of Candida albicans SC5314 1,3-beta-D-glucan synthase subunit FKS1p
Procedure, shortened: (§3)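 Enzyme is product-entrapped 1,3-β-D-glucan synthase, enriched from membranes of each strain grown at 37°C with shaking in YPD broth to early stationary phase. Filtration polymerization assay uses [3H]UDPG, started by adding enzyme and run 60 min at 25°C. Echinocandins are added as serial dilutions, with 1% DMSO controls for anidulafungin. IC50 is from a variable-slope sigmoidal fit; values are triplicate arithmetic means.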

[4] = tested on: Candida albicans; assay: Antimicrobial activity against Candida albicans 194 harboring FKS1 C1934T/G4082R mutant gene and FKS1 hotspot1 S645F mutant gene and FKS1 hotspot2 R1361R/H mutant gene by M27-A3 method; assay type: functional; procedure, shortened: as §2
[5] = tested on: Candida albicans; assay: Activity at Candida albicans 121 1,3-beta-D-glucan synthase subunit FKS1p G4082A mutant
Procedure, shortened: (§4)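 Product-entrapped 1,3-β-D-glucan synthase from cells grown in YPD at 37°C to early stationary phase. Wells held 50 mM HEPES pH 7.5, 10% glycerol, 1.5 mg/ml BSA, 25 mM KF, 1 mM EDTA, 25 μM GTP-γ-S, 1 μg enzyme and [3H]UDPG (0.015–2 mM). Reactions ran 60 min at 25°C. Vmax and Km came from Lineweaver-Burke plots, in triplicate.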

[6] = tested on: Candida albicans; assay: Antimicrobial activity against Candida albicans 1002 by M27-A3 method; assay type: functional
Procedure, shortened: (§5)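 Broth microdilution per CLSI M27-A3 in RPMI 1640, with and without 50% human serum, in triplicate. C. krusei ATCC 6258 and C. parapsilosis ATCC 22019 served as quality-control strains. MIC reported as arithmetic mean of three repetitions on separate days.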

[7] = tested on: Candida albicans; assay: Antimicrobial activity against Candida albicans A15 harboring FKS1 T1933Y mutant gene and FKS1 hotspot1 S645S/P mutant gene by M27-A3 method; assay type: functional; procedure, shortened: as §2
[8] = tested on: Candida albicans; assay: Antimicrobial activity against Candida albicans 5415 harboring FKS1 T1933C mutant gene and FKS1 hotspot1 S645P mutant gene by M27-A3 method; assay type: functional; procedure, shortened: as §2
[9] = tested on: Candida albicans; assay: Antimicrobial activity against Candida albicans 3107 by M27-A3 method; assay type: functional; procedure, shortened: as §2
[10] = Inhibition of Candida albicans 90 1,3-beta-D-glucan synthase subunit FKS1p G4082R mutant; procedure, shortened: as §3
[11] = tested on: Candida albicans; assay: Antimicrobial activity against Candida albicans 2762 harboring FKS1 T1922C mutant gene and FKS1 hotspot1 F641S mutant gene by M27-A3 method; assay type: functional; procedure, shortened: as §2
[12] = tested on: Candida albicans; assay: Antimicrobial activity against Candida albicans 121 harboring FKS1 G4082A mutant gene and FKS1 hotspot2 R1361H mutant gene by M27-A3 method; assay type: functional; procedure, shortened: as §2
[13] = tested on: Candida albicans; assay: Activity at Candida albicans 119 1,3-beta-D-glucan synthase subunit FKS1p T1921C mutant; procedure, shortened: as §4
[14] = tested on: Candida albicans; assay: Antimicrobial activity against Candida albicans 122 harboring FKS1 C1946A mutant gene and FKS1 hotspot1 P649H mutant gene by M27-A3 method; assay type: functional; procedure, shortened: as §2
[15] = tested on: Candida albicans; assay: Antimicrobial activity against Candida albicans 85 harboring FKS1 C1934T mutant gene and FKS1 hotspot1 S645F mutant gene by M27-A3 method; assay type: functional; procedure, shortened: as §2
[16] = tested on: Candida albicans; assay: Antimicrobial activity against Candida albicans 149 harboring FKS1 G1942T mutant gene and FKS1 hotspot1 D648Y mutant gene by M27-A3 method; assay type: functional; procedure, shortened: as §2
[17] = tested on: Candida albicans; assay: Activity at Candida albicans 122 1,3-beta-D-glucan synthase subunit FKS1p C1946A mutant; procedure, shortened: as §4
[18] = Inhibition of Candida albicans 3795 1,3-beta-D-glucan synthase subunit FKS1p; procedure, shortened: as §3
[19] = Inhibition of Candida albicans 85 1,3-beta-D-glucan synthase subunit FKS1p C1934T mutant; procedure, shortened: as §3
[20] = tested on: Candida albicans; assay: Activity at Candida albicans 90 1,3-beta-D-glucan synthase subunit FKS1p G4082R mutant; procedure, shortened: as §4
[21] = tested on: Candida albicans; assay: Antimicrobial activity against Candida albicans 36082 by M27-A3 method; assay type: functional; procedure, shortened: as §5
[22] = Inhibition of Candida albicans 89 1,3-beta-D-glucan synthase subunit FKS1p C1934A mutant; procedure, shortened: as §3
[23] = tested on: Candida albicans; assay: Antimicrobial activity against Candida albicans 3795 by M27-A3 method; assay type: functional; procedure, shortened: as §5
[24] = tested on: Candida albicans; assay: Antimicrobial activity against Candida albicans 149 harboring FKS1 G1942T mutant gene and FKS1 hotspot1 D648Y mutant gene by M27-A3 method in presence of 50% human serum; assay type: functional; procedure, shortened: as §2
[25] = Inhibition of Candida albicans 205 1,3-beta-D-glucan synthase subunit FKS1p T1933C mutant; procedure, shortened: as §3
[26] = tested on: Candida albicans; assay: Antimicrobial activity against Candida albicans 2762 harboring FKS1 T1922C mutant gene and FKS1 hotspot1 F641S mutant gene by M27-A3 method in presence of 50% human serum; assay type: functional; procedure, shortened: as §2
[27] = tested on: Candida albicans; assay: Antimicrobial activity against Candida albicans A15-10 harboring FKS1 T1933C mutant gene and FKS1 hotspot1 S645P mutant by M27-A3 method in presence of 50% human serum; assay type: functional; procedure, shortened: as §2
[28] = Inhibition of Candida albicans 119 1,3-beta-D-glucan synthase subunit FKS1p T1921C mutant
Procedure, shortened: (§6)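 Product-entrapped glucan synthase from YPD-grown cells (37°C, early stationary phase) in a filtration polymerization assay with [3H]UDPG. Echinocandin serial dilutions were added, with 1% DMSO in controls for anidulafungin. Reactions were started with enzyme, run 60 min at 25°C and stopped on ice. IC50 came from a variable-slope sigmoidal fit, in triplicate.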

[29] = tested on: Candida albicans; assay: Activity at Candida albicans 85 1,3-beta-D-glucan synthase subunit FKS1p C1934T mutant; procedure, shortened: as §4
[30] = tested on: Candida albicans; assay: Activity at Candida albicans 90028 1,3-beta-D-glucan synthase subunit FKS1p; procedure, shortened: as §1
[31] = Inhibition of Candida albicans 1002 1,3-beta-D-glucan synthase subunit FKS1p; procedure, shortened: as §6
[32] = tested on: Candida albicans; assay: Antimicrobial activity against Candida albicans 177 harboring FKS1 T1922C mutant gene and FKS1 hotspot1 F641S mutant gene by M27-A3 method; assay type: functional; procedure, shortened: as §2

## CCCCCOc1ccc(-c2cc(-c3ccc(C(=O)N[C@H]4C[C@@H](O)[C@@H](O)NC(=O)[C@@H]5[C@@H](O)[C@@H](C)CN5C(=O)[C@H]([C@H](O)CC(N)=O)NC(=O)[C@H]([C@H](O)[C@@H](O)c5ccc(O)c(OS(=O)(=O)O)c5)NC(=O)[C@@H]5C[C@@H](O)CN5C(=O)[C@H]([C@@H](C)O)NC4=O)cc3)no2)cc1 [MICAFUNGIN] (X1-[Orn(4R-OH,5R-OH)]T[Hyp][hTyr(3S-OH,4S-OH,3'-OSO3H)][Gln(3R-OH)][Pro(3S-OH,4S-Me)]; lactam 1-C)
[1]
  Km: 102 µM
  Vmax: 6.04 nmol/min
[2]
  MIC: 1 µg/mL
[3]
  IC50: 0.0582 µg/mL (≈ 0.0458 µM)
  Ki: 0.02747 µg/mL (≈ 0.0216 µM)
[4]
  MIC: 2.67 µg/mL (≈ 2.1 µM)
[5]
  Km: 129 µM
  Vmax: 4.41 nmol/min
[6]
  MIC: 0.04 µg/mL (≈ 0.0315 µM)
[7]
  MIC: 0.5 µg/mL (≈ 0.394 µM)
[8]
  MIC: 4 µg/mL (≈ 3.15 µM)
[9]
  MIC: 0.03 µg/mL (≈ 0.0236 µM)
[10]
  IC50: 0.07739 µg/mL (≈ 0.0609 µM)
  Ki: 0.26473 µg/mL (≈ 0.208 µM)
[11]
  MIC: 1 µg/mL (≈ 0.787 µM)
[12]
  MIC: 0.25 µg/mL (≈ 0.197 µM)
[13]
  Km: 54 µM
  Vmax: 2.54 nmol/min
[14]
  MIC: 0.83 µg/mL (≈ 0.653 µM)
[15]
  MIC: 2.67 µg/mL (≈ 2.1 µM)
[16]
  MIC: 0.83 µg/mL (≈ 0.653 µM)
[17]
  Km: 152 µM
  Vmax: 1.95 nmol/min
[18]
  IC50: 0.03889 µg/mL (≈ 0.0306 µM)
  Ki: 0.05864 µg/mL (≈ 0.0462 µM)
[19]
  IC50: 0.4498 µg/mL (≈ 0.354 µM)
  Ki: 1.28919 µg/mL (≈ 1.01 µM)
[20]
  Km: 31 µM
  Vmax: 2.36 nmol/min
[21]
  MIC: 0.03 µg/mL (≈ 0.0236 µM)
[22]
  IC50: 2.533 µg/mL (≈ 1.99 µM)
  Ki: 0.86713 µg/mL (≈ 0.683 µM)
[23]
  MIC: 0.03 µg/mL (≈ 0.0236 µM)
[24]
  MIC: 4 µg/mL
[25]
  IC50: 1.085 µg/mL (≈ 0.854 µM)
  Ki: 2.67363 µg/mL (≈ 2.1 µM)
[26]
  MIC: 16 µg/mL
[27]
  MIC: 8 µg/mL
[28]
  IC50: 0.1836 µg/mL (≈ 0.145 µM)
  Ki: 0.1559 µg/mL (≈ 0.123 µM)
[29]
  Km: 25 µM
  Vmax: 1.83 nmol/min
[30]
  Km: 67 µM
  Vmax: 4.71 nmol/min
[31]
  IC50: 0.05334 µg/mL (≈ 0.042 µM)
  Ki: 0.03452 µg/mL (≈ 0.0272 µM)
[32]
  MIC: 1 µg/mL (≈ 0.787 µM)
